# Results published in ChEMBL document CHEMBL1144505, “Synthesis, analytical behaviour and biological evaluation of new 4-substituted pyrrolo[1,2-a]quinoxalines as antileishmanial agents” (Bioorg Med Chem, 2007).
# pIC50: −log10 of the molar value.
# Experiments:
# Leishmania amazonensis = assay: Antileishmanial activity against Leishmania amazonensis MHOM/BR/1987/BA promastigotes by MTT assay after 1 to 2 days; type: functional, organism-based
# Outline: (§1)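 Promastigotes harvested at stationary growth phase (10⁶/ml), washed and incubated with compounds in culture medium. Viability was read by MTT reduction to formazan, with detergent lysis and absorbance at 570 nm; in some experiments parasites were instead counted under microscope. […] Values are means of three independent experiments.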
# Leishmania infantum = assay: Antileishmanial activity against Leishmania infantum clone MCAN/GR/82/LEM497 promastigotes by MTT assay after 1 to 2 days; type: functional, organism-based; outline: as §1
# PBMC [1] = assay: Cytotoxicity against human PBMC by MTT assay after 3 to 4 days; type: cell-based
# Outline: (§2)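 Freshly isolated PBMC from healthy volunteers were prepared on a Ficoll gradient and cultured in medium alone or stimulated with PHA (5 µg/ml). Compounds were added, and after 3–4 days cells were harvested, washed and counted by trypan blue exclusion; in some experiments MTT was used instead. IC50 was obtained by linear regression, and the maximum tolerated concentration was also assessed.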
# PBMC [2] = assay: Cytotoxicity against human phytohemagglutininin-activated-PBMC by MTT assay after 3 to 4 days; type: cell-based; outline: as §2
# [3] = Selectivity index, ratio of IC50 for phytohemagglutininin-activated-PBMC to IC50 for Leishmania amazonensis MHOM/BR/1987/BA promastigotes; type: functional
# Outline: (§3)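 Selectivity index is the IC50 on PHA-activated PBMC divided by the IC50 against the L. amazonensis or L. infantum promastigotes.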
# [4] = Selectivity index, ratio of IC50 for phytohemagglutininin-activated-PBMC to IC50 for Leishmania infantum clone MCAN/GR/82/LEM497 promastigotes; type: functional; outline: as §3
# [5] = Partition coefficient, log D at pH 7.4; conditions: octanol/water
Compound,pIC50 (Leishmania amazonensis),pIC50 (Leishmania infantum),pIC50 (PBMC [1]),pIC50 (PBMC [2]),Ratio IC50 [3],Ratio IC50 [4],logD [5]
CCC/C=C/c1nc2ccc(OC)cc2n2cccc12,5.40,5.60,4.26,4.52,7.5,12,4.3
C[C@@H]1[C@H](O)[C@@H](C)/C=C/C=C/C=C/C=C/C=C/C=C/C=C/[C@H](O[C@@H]2O[C@H](C)[C@@H](O)[C@H](N)[C@@H]2O)C[C@@H]2O[C@](O)(C[C@@H](O)C[C@@H](O)[C@H](O)CC[C@@H](O)C[C@@H](O)CC(=O)O[C@H]1C)C[C@H](O)[C@H]2C(=O)O [AMPHOTERICIN B],6.00,6.05,< 4.00,4.02,96,106.6,
CCC/C=C/c1nc2cc(OC)ccc2n2cccc12,5.22,6.00,4.22,4.40,6.7,40,4.52
c1ccc2c(c1)nc(CCc1ccc3c(c1)OCO3)c1cccn12,5.15,< 4.30,< 4.00,4.19,9.3,,3.84
C[C@@H]1O[C@H]1c1nc2ccccc2n2cccc12 (relative stereo),< 4.30,< 4.30,< 4.00,< 4.00,,,2.61
C/C=C/c1nc2ccc(OC)cc2n2cccc12,6.00,6.30,5.15,5.30,5,10,3.48
C/C=C/c1ccc2ccccc2n1 [CHIMANINE B],5.30,5.15,4.37,4.38,8.4,6,2.23
C[C@H]1O[C@H]1c1nc2ccccc2n2cccc12 (relative stereo),< 4.30,< 4.30,< 4.00,< 4.00,,,2.55
C/C=C/c1nc2cc(OC)ccc2n2cccc12,5.15,5.70,5.30,5.30,0.7,2.5,3.47
CCCCC#Cc1nc2ccccc2n2cccc12,4.74,4.60,4.30,4.60,1.4,1,4.36
COc1ccc2c(c1)nc(/C=C/c1ccccc1)c1cccn12,4.44,5.30,< 4.00,< 4.00,,,
CCCCCc1nc2cc(OC)ccc2n2cccc12,< 4.30,< 4.30,4.18,4.35,<1,<1,4.38
CCCc1nc2cc(OC)ccc2n2cccc12,< 4.30,< 4.30,< 4.00,4.05,,,3.4
C=Cc1nc2ccccc2n2cccc12,5.52,6.30,5.52,6.00,0.3,2,3.08
CCCCC#Cc1nc2cc(OC)ccc2n2cccc12,5.52,5.15,5.22,5.30,1.7,0.7,4.35
CCCCCc1nc2ccccc2n2cccc12,< 4.30,< 4.30,< 4.00,4.52,<1,<1,4.04
C/C=C\c1nc2ccccc2n2cccc12,5.40,6.10,5.10,5.22,1.5,7.5,3.3
COc1ccc(CCc2nc3ccccc3n3cccc23)cc1OC,4.52,< 4.30,< 4.00,< 4.00,>3.3,,2.97
CCCc1nc2ccccc2n2cccc12,< 4.30,< 4.30,< 4.00,4.00,,,3.35
c1ccc(-c2nc3ccccc3n3cccc23)cc1,< 4.30,< 4.30,< 4.00,< 4.00,,,3.6
C1=C(c2nc3ccccc3n3cccc23)CCCC1,< 4.30,< 4.30,< 4.00,< 4.00,,,4.12
C(=C\c1nc2ccccc2n2cccc12)/c1ccccc1,4.46,< 4.30,< 4.00,< 4.00,>2.9,,4.84
C/C=C/c1nc2ccccc2n2cccc12,6.30,6.15,5.22,5.30,10,7.1,3.44
CCC/C=C/c1nc2ccccc2n2cccc12,5.30,5.15,4.15,4.28,10.4,7.4,4.44
